This is an account of results in ChEMBL document CHEMBL1141865, “Discovery of 4-heteroarylbicyclo[2.2.2]octyltriazoles as potent and selective inhibitors of 11beta-HSD1: novel therapeutic agents for the treatment of metabolic syndrome” (Bioorg Med Chem Lett, 2005).

For series [1], the target named is 11-beta-hydroxysteroid dehydrogenase 1 (Mus musculus, UniProt P50172). Description: Inhibitory activity against mouse 11beta-HSD1.
Series [2] deals with T1, 11-beta-hydroxysteroid dehydrogenase 1 (Homo sapiens, UniProt P28845). The experiment in a line: In vivo inhibition of 11beta-HSD1 at 1 h (10 mg/kg, po) assessed by extent of cortisone to cortisol conversion. The class given is functional, organism-based. In outline: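 Oral dosing at 10 mg/kg, followed by exogenous [3H]cortisone as the 11β-HSD1 substrate. In vivo enzyme activity is read out as the extent of conversion to [3H]cortisol, reported as % inhibition.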
Target sequence in this assay (P28845 whole entry, looked up): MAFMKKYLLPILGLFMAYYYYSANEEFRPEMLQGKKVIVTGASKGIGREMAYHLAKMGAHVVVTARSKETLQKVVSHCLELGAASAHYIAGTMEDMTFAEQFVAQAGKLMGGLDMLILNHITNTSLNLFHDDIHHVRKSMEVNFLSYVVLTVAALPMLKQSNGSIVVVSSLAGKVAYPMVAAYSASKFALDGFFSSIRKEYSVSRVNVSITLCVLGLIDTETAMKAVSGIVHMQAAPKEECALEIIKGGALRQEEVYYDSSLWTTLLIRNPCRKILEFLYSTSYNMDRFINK

Series [3] in a line: Oral bioavailability in mouse. To be noted: in vivo. It counts as ADME, organism-based.
Series [4] can be described thus: (§1) Plasma clearance in mouse. The class given is ADME, organism-based. Conditions: plasma.
Series [5] has as its target T1, 11-beta-hydroxysteroid dehydrogenase 1. Description: Inhibitory activity against human 11beta-HSD1.
Target sequence in this assay (P28845 whole entry): as the sequence (P28845 whole entry, looked up) above
The target of series [6] is T2, 11-beta-hydroxysteroid dehydrogenase type 2 (Mus musculus, UniProt P51661).
T2 sequence (P51661 whole entry): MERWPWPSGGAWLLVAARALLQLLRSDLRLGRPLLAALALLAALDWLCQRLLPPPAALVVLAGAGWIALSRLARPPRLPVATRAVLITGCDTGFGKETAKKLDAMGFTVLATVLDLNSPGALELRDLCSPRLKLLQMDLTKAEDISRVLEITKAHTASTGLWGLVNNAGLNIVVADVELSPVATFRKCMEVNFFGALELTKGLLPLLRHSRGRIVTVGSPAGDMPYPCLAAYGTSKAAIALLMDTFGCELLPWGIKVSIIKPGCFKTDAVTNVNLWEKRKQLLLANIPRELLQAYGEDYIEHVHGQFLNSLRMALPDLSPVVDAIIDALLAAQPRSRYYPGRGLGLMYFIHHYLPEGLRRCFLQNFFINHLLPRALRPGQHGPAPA
Description: Inhibitory activity against mouse 11beta-HSD2.

For series [7], the target named is T3, 11-beta-hydroxysteroid dehydrogenase type 2 (Homo sapiens) (UniProt P80365).
T3 sequence (whole entry): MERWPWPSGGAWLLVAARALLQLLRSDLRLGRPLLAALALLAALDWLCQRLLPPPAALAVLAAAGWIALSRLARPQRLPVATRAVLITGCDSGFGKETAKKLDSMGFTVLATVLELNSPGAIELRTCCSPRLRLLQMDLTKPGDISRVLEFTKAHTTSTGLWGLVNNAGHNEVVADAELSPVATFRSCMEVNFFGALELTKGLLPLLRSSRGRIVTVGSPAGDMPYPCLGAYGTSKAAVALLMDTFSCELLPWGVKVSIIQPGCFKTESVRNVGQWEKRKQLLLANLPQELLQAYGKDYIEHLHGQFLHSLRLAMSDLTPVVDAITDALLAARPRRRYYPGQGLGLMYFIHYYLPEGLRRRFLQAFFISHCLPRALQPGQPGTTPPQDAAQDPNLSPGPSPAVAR
Description: Inhibitory activity against human 11beta-HSD2 at 4 uM.

Series [8] deals with T4, 11-beta-hydroxysteroid dehydrogenase type 2 (Homo sapiens, UniProt P80365).
T4 sequence (P80365 whole entry): T3 sequence (whole entry)
The experiment in a line: Inhibitory activity against human 11beta-HSD2.

The nature of series [9]: Oral bioavailability in dog. The class given is ADME, organism-based, Canis lupus familiaris. Conditions: in vivo.
Series [10] is filed under the species Canis familiaris. Description: AUC in dog. It counts as ADME, organism-based, Canis lupus familiaris, Plasma. To be noted: in vivo.
For series [11], the species on record is Mus musculus. The experiment in a line: AUC in mouse. The class given is ADME, organism-based, Plasma. To be noted: in vivo.
Series [12] is described as follows: Plasma clearance in rat. It counts as ADME, organism-based.
Series [13] is described as follows: Half life in rat. Conditions: in vivo. It counts as ADME, organism-based.
Series [14] is described as follows: Half life in dog. To be noted: in vivo. The class given is ADME, organism-based, Canis lupus familiaris.
Series [15] is described as follows: Half life in mouse. To be noted: in vivo. The class given is ADME, organism-based.
Series [16] is described as follows: plasma clearance in dog. It counts as ADME, organism-based, Canis lupus familiaris.
A short description of series [17]: Oral bioavailability in rat. It counts as ADME, organism-based. To be noted: in vivo.
The species entered for series [18] is Rattus norvegicus. The experiment in a line: AUC in rat. The class given is ADME, organism-based, Plasma. To be noted: in vivo.
Series [19] is filed under the species Mus musculus. The series is described as §1. It counts as ADME, organism-based. To be noted: in vivo.

Molecules are shown by their SMILES.

Chain of 11-beta-hydroxysteroid dehydrogenase 1 (Mus musculus, UniProt P50172) (P50172 whole entry): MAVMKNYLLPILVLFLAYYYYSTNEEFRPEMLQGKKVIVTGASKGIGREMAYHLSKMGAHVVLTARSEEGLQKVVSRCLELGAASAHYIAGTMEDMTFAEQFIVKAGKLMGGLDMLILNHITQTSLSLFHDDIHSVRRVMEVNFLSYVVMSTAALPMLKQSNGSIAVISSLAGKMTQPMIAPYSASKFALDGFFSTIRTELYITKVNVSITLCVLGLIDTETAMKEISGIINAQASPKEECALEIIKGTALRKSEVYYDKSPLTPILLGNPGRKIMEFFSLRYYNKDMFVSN

As usually defined, the IC50 is the concentration needed to halve the response being measured. Low readings indicate greater potency in that assay, high ones weaker potency in that assay. For `Cn1c(-c2ccccc2C(F)(F)F)nnc1C12CCC(c3noc(-c4ccc(F)cc4)n3)(CC1)CC2`, the IC50 in series [1] was less than 1 nM.
Same read-out and setting: under `COc1ccc(-c2noc(C34CCC(c5nnc(-c6ccccc6C(F)(F)F)n5C)(CC3)CC4)n2)cn1` stands 4.5 nM; under `Cn1c(-c2ccccc2C(F)(F)F)nnc1C12CCC(c3n[nH]c(-c4ccc(F)cc4)n3)(CC1)CC2`, 1.6 nM.
Still for that read-out and setting: the figure for `COc1cc(O)ccc1-c1nnc(C23CCC(c4nc(-c5ccc(F)cc5)no4)(CC2)CC3)n1C` is 2.3 nM.
With `Cn1c(-c2ccccc2C(F)(F)F)nnc1C12CCC(c3nnc(-c4ccc(F)cc4)o3)(CC1)CC2`, the midpoint of inhibition in [1], the IC50, lay at 5 nM. Compared with the last molecule, the IC50 is about 2.2-fold higher.
A word on the inhibition: it is the percentage by which the read-out fell short of the control. The low end stands for little suppression, the high end for strong suppression. As a reminder, the bioavailability is dose-corrected exposure relative to a reference, in per cent. A higher bioavailability goes with much systemic uptake. As a reminder, the clearance is a measure of how efficiently the substance is removed, as volume per time. A higher clearance goes with a high capacity for elimination. `CCCCCC12CCC(c3nnc(-c4ccccc4C(F)(F)F)n3C)(CC1)CC2` returned an inhibition in series [2] of 99%. In series [3], this molecule yielded a bioavailability of 21%. The molecule further returned a clearance in [4] of 273 mL/min/kg. Besides, the IC50 in series [1] is 3 nM; in series [5] it was 2 nM.
Turning to `Cn1c(-c2ccccc2C(F)(F)F)nnc1C12CCC(c3nc(-c4cccc(S(C)(=O)=O)c4)no3)(CC1)CC2`, the concentration for half-maximal inhibition (IC50) in series [1] amounted to 9.5 nM.
Same read-out and setting: under `Cn1c(-c2ccccc2S(C)(=O)=O)nnc1C12CCC(c3nc(-c4ccc(F)cc4)no3)(CC1)CC2` stands 29 nM; under `COc1ccc(-c2nnc(C34CCC(c5nc(-c6ccc(F)cc6)no5)(CC3)CC4)n2C)c(Cl)c1`, 12 nM.
On the same count and under the same terms, the figure for `Cn1c(-c2ccccc2C(F)(F)F)nnc1C12CCC(c3nc(-c4ccc(Cl)cc4)no3)(CC1)CC2` is 2 nM; for `Cn1c(-c2ccccc2C(F)(F)F)nnc1C12CCC(c3nc(-c4ccc(C(O)C(F)(F)F)cc4)no3)(CC1)CC2` (stereo not given) it is less than 1 nM.
Take `C1CCCn2c(nnc2C23CCC(c4nc(CC5CC5)no4)(CC2)CC3)CC1`: the figures for the IC50 in series [6], in [1] and in series [5] were greater than 4000 nM, less than 3.9 nM and 170 nM, respectively. Moreover, in series [7], the inhibition was 61%.
With `Cn1c(-c2ccccc2C(F)(F)F)nnc1C12CCC(c3nc(-c4ccc(S(C)(=O)=O)cc4)no3)(CC1)CC2`, the IC50 in [1] came out at 1.8 nM. That is a single-digit nanomolar value.
Consider `Cn1c(-c2ccccc2C(F)(F)F)nnc1C12CCC(c3nc(-c4ccc(=O)n(C)c4)no3)(CC1)CC2`, for which, in series [1], inhibition was half-maximal at 22 nM (IC50).
The same measure, in the same setting: the figure for `Cn1c(-c2ccccc2OC(F)F)nnc1C12CCC(c3nc(-c4ccc(F)cc4)no3)(CC1)CC2` is 5.2 nM; for `Cn1c(-c2ccccc2Cl)nnc1C12CCC(c3nc(-c4ccc(F)cc4)no3)(CC1)CC2` it is 3.2 nM.
With `COC(=O)C12CCC(c3nnc4n3CCCCCC4)(CC1)CC2`, the IC50 was greater than 4000 nM in series [8], greater than 4000 nM in [6], 68 nM in [1] and 110 nM in series [5].
As to `Cc1noc(C23CCC(c4nnc5n4CCCCCC5)(CC2)CC3)n1`, the IC50 in [8] is greater than 4000 nM; in series [6] it was greater than 4000 nM; in series [1], 136 nM; in series [5], 289 nM.
Turning to `Clc1ccc(-c2noc(C34CCC(c5nnc6n5CCCCCC6)(CC3)CC4)n2)cc1`, the results for the IC50 in series [6] and in series [1] were 4000 nM and 17 nM, respectively.
By half-life is commonly meant how long it takes for the measured level to halve. Regarding `Cn1c(-c2ccccc2C(F)(F)F)nnc1C12CCC(c3nc(-c4ccc(F)cc4)no3)(CC1)CC2`, the bioavailability is 100% in [9], 58% in [3] and 83% in series [17]. Besides, the AUC in series [10] was determined as 9.55 uMh; in series [11] it was 5.7 uMh; in series [18], 6.2 uMh. The clearance in series [12] was 5.39 mL/min/kg; in series [4], 5.88 mL/min/kg; in series [16] it was 3.51 mL/min/kg. Besides, the half-life was 5.1 h in series [13], 9.87 h in series [14] and 17.7 h in [15]. In [1], this molecule returned an IC50 of 1.9 nM.
For `Cn1c(-c2ccccc2C(F)(F)F)nnc1C12CCC(c3nc(-c4ccc(S(=O)(=O)C(F)(F)F)cc4)no3)(CC1)CC2`, in series [1], the IC50 is less than 0.98 nM.
With `CCCCCC12CCC(c3nnc4n3CCCCCC4)(CC1)CC2`, the IC50 in series [8] came out at 183 nM; in [6], 2100 nM; in series [1], 3 nM; in series [5], 5 nM. Further, in series [2], the inhibition came to 74%. In addition, the bioavailability in series [3] was found to be 6%. This molecule also had a CL in series [19] of 14.1 mL/min/kg.
`Cn1c(-c2ccccc2C(F)(F)F)nnc1C12CCC(c3nc(-c4ccc(F)cc4)c[nH]3)(CC1)CC2` displayed an IC50 in series [1] of 2.4 nM.
